From ChEMBL document CHEMBL1800016, “Novel thiazolidinedione derivatives with anti-obesity effects: dual action as PTP1B inhibitors and PPAR-γ activators” (Bioorg Med Chem Lett, 2010)
Activity calls are given as the source filed them. The rule behind the calls is not given here.

Key:
[1] = biological target: T1, Tyrosine-protein phosphatase non-receptor type 1 (Homo sapiens, UniProt P18031); test: Inhibition of PTP1B expressed in Escherichia coli assessed as p-nitrophenol release from pNPP substrate preincubated for 10 mins
T1 sequence (P18031 whole entry): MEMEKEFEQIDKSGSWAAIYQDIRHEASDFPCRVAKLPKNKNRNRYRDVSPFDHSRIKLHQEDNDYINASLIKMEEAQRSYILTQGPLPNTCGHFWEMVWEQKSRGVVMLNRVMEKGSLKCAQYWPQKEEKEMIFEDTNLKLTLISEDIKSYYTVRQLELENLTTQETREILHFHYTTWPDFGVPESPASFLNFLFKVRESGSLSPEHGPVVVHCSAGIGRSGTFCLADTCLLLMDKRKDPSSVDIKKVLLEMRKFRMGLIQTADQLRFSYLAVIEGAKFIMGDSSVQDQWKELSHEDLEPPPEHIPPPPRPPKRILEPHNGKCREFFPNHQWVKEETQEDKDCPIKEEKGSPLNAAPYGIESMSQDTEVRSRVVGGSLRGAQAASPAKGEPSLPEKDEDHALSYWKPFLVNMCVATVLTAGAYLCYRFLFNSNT
Outline: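 IC50 values against the PTP panel, with enzymes prepared as described in the supplementary material. Values are means ± SD of two or more experiments.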

Mus musculus [2] = test: Toxicity in high fat diet-fed diabetic C57BL/6J Jms Slc mouse model assessed as dark-brownish spots in liver at 4.8 mg/day administered with food for 4 weeks; settings: in vivo, po, 672 h
[3] = biological target: T2, Tyrosine-protein phosphatase non-receptor type 1 (Homo sapiens) (UniProt P18031); test: Competitive inhibition of PTP1B expressed in Escherichia coli
T2 sequence (whole entry): T1 sequence (P18031 whole entry)

[4] = biological target: T3, Peroxisome proliferator-activated receptor gamma (Homo sapiens, UniProt P37231); test: Agonist activity at PPARgamma expressed in HepG2 cells co-expressing PPRE assessed as transcriptional activation after 24 hrs by luciferase reporter gene assay; type: functional, cell-based
T3 sequence (P37231 whole entry): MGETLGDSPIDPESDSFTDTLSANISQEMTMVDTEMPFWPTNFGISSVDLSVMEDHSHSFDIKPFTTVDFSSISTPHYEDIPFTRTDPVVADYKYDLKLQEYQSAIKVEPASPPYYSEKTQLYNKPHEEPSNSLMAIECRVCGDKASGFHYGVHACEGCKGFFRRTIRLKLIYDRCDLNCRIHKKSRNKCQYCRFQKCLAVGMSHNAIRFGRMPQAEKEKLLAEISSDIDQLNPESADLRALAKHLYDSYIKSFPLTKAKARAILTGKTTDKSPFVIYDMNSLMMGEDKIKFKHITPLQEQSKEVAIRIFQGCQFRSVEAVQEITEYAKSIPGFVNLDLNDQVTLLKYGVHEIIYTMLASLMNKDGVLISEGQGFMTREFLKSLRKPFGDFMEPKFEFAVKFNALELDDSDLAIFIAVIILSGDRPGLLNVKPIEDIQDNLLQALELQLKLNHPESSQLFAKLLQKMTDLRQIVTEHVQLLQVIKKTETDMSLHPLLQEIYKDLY
Outline: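 HepG2 cells were transfected with a PPRE-driven luciferase reporter plus CMV-βGal. The basic luciferase reporter without a PPRE site served as the negative control. Compounds were added 6 h after transfection. Cells were lysed 24 h later. Luciferase activity was read on a luminometer and normalized to β-galactosidase for transfection efficiency. Two independent experiments; error as SEM.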

Mus musculus [5] = test: Antiobesity activity in high fat diet-fed diabetic C57BL/6J Jms Slc mouse model assessed as decrease in epididymal fat at 2.6 mg/day administered with food for 4 weeks; type: functional
Outline: (§1)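 DIO male C57BL/6J Jms Slc mice were fed a 45%-fat HFD for 8 wk, then HFD with 0.1% w/w compound in feed (about 2.6 mg/day/mouse) for 4 wk. A 10%-fat LFD lean group ran throughout. Measures were weight gain, feed efficiency (weight gain/kcal ×100), and epididymal and retroperitoneal fat pad weights. n = 8/group; mean ± SEM; one-way ANOVA.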

Mus musculus [6] = test: Antidiabetic activity in high fat diet-fed diabetic C57BL/6J Jms Slc mouse model assessed as normalization of blood glucose level at 2.6 mg/day administered with food for 4 weeks measured 60 mins after last dose by glucose tolerance test; type: functional, organism-based
Outline: (§2)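 Mice were male C57BL/6J Jms Slc, 5 wk old after 1 wk acclimatization. They were fed a 45%-fat HFD for 8 wk, then HFD with compound mixed in (1.0 g/kg diet, about 2.6 mg/day/mouse, 78 mg/day/kg) for 4 wk. Each mouse was fasted 6 h from the start of the light cycle and fasting glucose was measured. Glucose 1.0 g/kg was then given i.p., with readings at 60 and 90 min.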

Mus musculus [7] = test: Antiobesity activity in high fat diet-fed diabetic C57BL/6J Jms Slc mouse model assessed as reduction in body weight at 2.6 mg/day administered with food for 4 weeks; type: functional; outline: as §1
Mus musculus [8] = test: Antidiabetic activity in high fat diet-fed diabetic C57BL/6J Jms Slc mouse model assessed as normalization of blood glucose level at 2.6 mg/day administered with food for 4 weeks measured 90 mins after last dose by glucose tolerance test; type: functional, organism-based; outline: as §2
Mus musculus [9] = test: Antiobesity activity in high fat diet-fed diabetic C57BL/6J Jms Slc mouse model assessed as decrease in total cholesterol level in serum at 2.6 mg/day administered with food for 4 weeks; type: functional
Outline: (§3)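 DIO mice were fed HFD for 8 wk, then HFD containing 0.1% w/w compound (about 2.6 mg/day/mouse) for 4 wk. At the end of feeding, mice were deprived of food overnight. Serum total cholesterol, triglyceride and NEFA were then measured. Values are mean ± SEM.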

Mus musculus [10] = test: Antiobesity activity in high fat diet-fed diabetic C57BL/6J Jms Slc mouse model assessed as weight gain/kcal at 2.6 mg/day administered with food for 4 weeks; type: functional; outline: as §1
[11] = biological target: T4, Peroxisome proliferator-activated receptor gamma (Homo sapiens) (UniProt P37231); test: Agonist activity at PPARgamma expressed in HepG2 cells co-expressing PPRE assessed as concentration required for maximal activation after 24 hrs by luciferase reporter gene assay; type: functional, cell-based
T4 sequence (whole entry): T3 sequence (P37231 whole entry)

Mus musculus [12] = test: Antiobesity activity in high fat diet-fed diabetic C57BL/6J Jms Slc mouse model assessed as decrease in non-esterified free fatty acid level in serum at 2.6 mg/day administered with food for 4 weeks; type: functional; outline: as §3
Mus musculus [13] = test: Antiobesity activity in high fat diet-fed diabetic C57BL/6J Jms Slc mouse model assessed as decrease in serum triglyceride level at 2.6 mg/day administered with food for 4 weeks; type: functional; outline: as §3
Mus musculus [14] = test: Antiobesity activity in high fat diet-fed diabetic C57BL/6J Jms Slc mouse model assessed as decrease in retroperitoneal fat at 2.6 mg/day administered with food for 4 weeks; type: functional; outline: as §1

SMILES | IC50 [1] | further results
CC(=O)Nc1ccc(COc2cc(OS(=O)(=O)c3ccc(C)cc3)ccc2/C=C2\SC(=O)NC2=O)cc1 | 33 µM | –
O=C1NC(=O)/C(=C/c2ccc(OCc3ccc(C(F)(F)F)cc3)cc2OCc2ccc(C(F)(F)F)cc2)S1 | 9 µM | –
Cc1ccc(S(=O)(=O)Oc2ccc(/C=C3\SC(=O)NC3=O)c(OCc3ccc(NC(=O)c4cccc(C(F)(F)F)c4)cc3)c2)cc1 | 11 µM | –
O=C1NC(=O)/C(=C/c2ccc(OS(=O)(=O)c3ccc(Br)cc3)cc2OCc2ccc(S(=O)(=O)N3CCOCC3)cc2)S1 | 14 µM | –
O=C1NC(=O)/C(=C/c2ccc(OCc3ccccc3)cc2OCc2ccc(C(F)(F)F)cc2)S1 | 4 µM | –
Cc1ccc(S(=O)(=O)Oc2ccc(/C=C3\SC(=O)NC3=O)c(OCc3ccc(C(F)(F)F)cc3)c2)cc1 | 2.3 µM | –
O=C1NC(=O)/C(=C/c2ccc(OCc3ccccc3)cc2OCc2ccccc2)S1 | 10 µM | –
O=C1NC(=O)/C(=C/c2ccc(OCc3ccccc3)cc2OCc2ccc(F)cc2)S1 | 9 µM | –
Cc1ccc(S(=O)(=O)Oc2cc(OCc3cc(C(F)(F)F)cc(C(F)(F)F)c3)c(/C=C3\SC(=O)NC3=O)cc2Br)cc1 | 2 µM | –
O=C1NC(=O)/C(=C/c2cc(Br)ccc2OCc2cc(C(F)(F)F)cc(C(F)(F)F)c2)S1 | – | Activity (Mus musculus [2]): Toxic; inhibition [3]: Active; EC50 [4]: 0.87 µM; Activity (Mus musculus [5]): 1.27 g; Activity (Mus musculus [6]): Active; Activity (Mus musculus [7]): 2.16 g; Activity (Mus musculus [8]): Active; Activity (Mus musculus [9]): 125 mg/dL; feed efficiency (Mus musculus [10]): 0.68 g/100 kcal; Activity [11]: 4 µM; Activity (Mus musculus [12]): 0.22 mM; Activity (Mus musculus [13]): 78 mg/dL; Activity (Mus musculus [14]): 0.42 g
O=C1NC(=O)/C(=C/c2ccc(OCc3ccccn3)cc2OCc2ccc(C(F)(F)F)cc2)S1 | 12 µM | –

Continued, in another order:

IC50 [1] | SMILES | further results
19 µM | O=C1NC(=O)/C(=C/c2ccc(OCc3ccc(S(=O)(=O)N4CCOCC4)cc3)cc2OCc2ccc(C(F)(F)F)cc2)S1 | –
6 µM | O=C1NC(=O)/C(=C/c2ccc(OS(=O)(=O)c3ccc(Br)cc3)cc2OCc2ccc(C(F)(F)F)cc2)S1 | –
1.4 µM | O=C1NC(=O)/C(=C/c2cc(Br)c(OCc3ccc(C(F)(F)F)cc3)cc2OCc2ccc(C(F)(F)F)cc2)S1 | –
16 µM | Cc1ccc(S(=O)(=O)Oc2ccc(/C=C3\SC(=O)NC3=O)c(OS(=O)(=O)c3ccc(C)cc3)c2)cc1 | –
4 µM | O=C1NC(=O)/C(=C/c2ccc(OCc3ccc(F)cc3)cc2OCc2ccc(C(F)(F)F)cc2)S1 | –
136 µM | O=C(O)COc1cc(OCc2ccccc2)ccc1/C=C1\SC(=O)NC1=O | –
12 µM | O=C1NC(=O)/C(=C/c2ccc(OCc3cccnc3)cc2OCc2ccc(C(F)(F)F)cc2)S1 | –
6 µM | O=C1NC(=O)/C(=C/c2ccc(OCc3ccc(NC(=O)c4cccc(C(F)(F)F)c4)cc3)cc2OCc2ccc(C(F)(F)F)cc2)S1 | –
8 µM | O=C1NC(=O)/C(=C/c2ccc(OCc3ccc(F)cc3)cc2OCc2ccc(F)cc2)S1 | –
9 µM | O=C1NC(=O)/C(=C/c2ccc(OCc3ccc(F)cc3)cc2OCc2ccccc2)S1 | –
